Results from ChEMBL document CHEMBL1143074, “Symplocamide A, a potent cytotoxin and chymotrypsin inhibitor from the marine Cyanobacterium Symploca sp” (J Nat Prod, 2008).
The source made the active and inactive calls. The calls are words filed in the database; no cut-off is given here.

Experiments:
[1] = Inhibition of trypsin
In short: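 Trypsin (0.0023 mg/mL final, 2.75 BAEE U) was added to 0.45 mM BAEE in 64 mM NaH2PO4 pH 7.6 at 25 °C. Compound was premixed with substrate from a 1:2 EtOH dilution series (final 4.5 × 10-4 to 6.8 × 10^-6 M), against an EtOH blank. N-benzoyl-L-arginine formation was read at 253 nm for 5 min, and the 0.5–2 min interval was analyzed.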

[2] = Inhibition of chymotrypsin at 10 uM
[3] = Inhibition of trypsin at 10 uM
[4] = Inhibition of chymotrypsin
In short: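 Spectrophotometric assay: 0.0025 mg/mL chymotrypsin (0.0086 U) with 0.53 mM BTEE in 38 mM Tris-HCl pH 7.8, 53 mM CaCl2, 0.5 mM HCl and 32% MeOH at 25 °C. Inhibitor (from MeOH dilutions, final 6.25 × 10-5 to 7.5 × 10^-9 M) was equilibrated with substrate before enzyme addition. Absorbance at 256 nm was followed for 5 min, and the 0.5–1.5 min interval was analyzed.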

[5] = test system: Plasmodium falciparum; experiment: Antiparasitic activity against chloroquine-resistant Plasmodium falciparum W2 in microfluorimetric assay; assay type: functional, organism-based
[6] = test system: NCI-H460; experiment: Cytotoxicity against human H460 cells; assay type: functional, cell-based
[7] = test system: Leishmania donovani; experiment: Antiparasitic activity against Leishmania donovani LD-1S/MHOM/SD/00-strain 1S; assay type: functional, organism-based
[8] = Cytotoxicity against mouse Neuro2a cells; assay type: functional, cell-based; conditions: N2a
[9] = test system: Trypanosoma cruzi; experiment: Antiparasitic activity against Trypanosoma cruzi C4 clone; assay type: functional, organism-based

Row | SMILES | IC50 [1] [nM] | Activity [2] | Activity [3] | further results
1 | CC(C)C[C@@H](NC(=O)[C@H](O)COS(=O)(=O)O)C(=O)N[C@@H]1C(=O)N[C@@H](CCCNC(=N)N)C(=O)N[C@H]2CC[C@@H](O)N(C2=O)[C@@H](CC(C)C)C(=O)N(C)[C@@H](Cc2ccc(O)cc2)C(=O)N[C@@H](C(C)C)C(=O)O[C@@H]1C | 9.6 |  |  | 
2 | CC(C)[C@H](NC(=O)[C@@H](C)NC(=O)[C@H](CCCc1ccc(O)cc1)NC(=O)[C@H](O)CO)C(=O)N[C@@H]1C(=O)N[C@@H](CCc2ccc(O)cc2)C(=O)N[C@H]2CC[C@@H](O)N(C2=O)[C@@H]([C@@H](C)O)C(=O)N(C)[C@@H](Cc2ccc(O)c(Br)c2)C(=O)N[C@@H](C(C)C)C(=O)O[C@@H]1C |  | inactive | inactive | 
3 | CCC(=O)N[C@@H](CCC(N)=O)C(=O)N1CC(C)[C@@H]2OC(=O)[C@H]([C@@H](C)CC)NC(=O)[C@H](Cc3ccc(O)cc3)N(C)C(=O)[C@H]([C@@H](C)CC)N3C(=O)[C@H](CC[C@H]3O)NC(=O)[C@H](CC(C)C)NC(=O)[C@H]21 (stereo partly drawn) |  | inactive | inactive | 
4 | CCCC(=O)N[C@@H](CC(C)C)C(=O)N[C@@H](CCC(=O)O)C(=O)N[C@@H]1C(=O)N[C@@H](Cc2ccc(O)cc2)C(=O)N[C@H]2CC[C@@H](O)N(C2=O)[C@@H](C(C)C)C(=O)N(C)[C@@H](Cc2ccccc2)C(=O)N[C@@H]([C@@H](C)CC)C(=O)O[C@@H]1C |  | inactive | inactive | 
5 | CCCC(=O)N[C@@H](Cc1ccccc1)C(=O)N[C@@H](CCC(=O)O)C(=O)N[C@@H]1C(=O)N[C@@H](CCC(=O)O)C(=O)N[C@H]2CC[C@@H](O)N(C2=O)[C@@H](C(C)C)C(=O)N(C)[C@@H](Cc2ccccc2)C(=O)N[C@@H]([C@@H](C)CC)C(=O)O[C@@H]1C |  | inactive | inactive | 
6 | CC[C@H](C)[C@@H]1NC(=O)[C@H](Cc2ccc(OC)cc2)N(C)C(=O)[C@H]([C@@H](C)O)N2C(=O)[C@H](CC[C@H]2O)NC(=O)[C@H](CC(C)C)NC(=O)[C@@H](NC(=O)[C@H](CCC(N)=O)NC(=O)[C@@H]2CCC(=O)N2)[C@@H](C)OC1=O |  | inactive | inactive | 
7 | CC[C@H](C)[C@@H]1NC(=O)[C@H](Cc2ccc(O)cc2)N(C)C(=O)[C@H]([C@@H](C)CC)N2C(=O)C(CCC2O)NC(=O)[C@H](CC(C)C)NC(=O)[C@@H]2C(OC1=O)C(C)CN2C(=O)[C@H](CCC(N)=O)NC(C)=O (stereo in doubt; form 2) |  | inactive | inactive | 
8 | CC[C@H](C)[C@@H]1NC(=O)[C@H](Cc2ccccc2)N(C)C(=O)[C@H]([C@@H](C)CC)N2C(=O)[C@H](CC[C@H]2O)NC(=O)[C@H](CCCNC(=N)N)NC(=O)[C@@H](NC(=O)[C@H](O)COS(=O)(=O)O)[C@@H](C)OC1=O [CYANOPEPTOLIN S] | 240 |  |  | 
9 | CC(C)[C@@H]1NC(=O)[C@H](Cc2ccc(O)cc2)N(C)C(=O)[C@H](Cc2ccccc2)N2C(=O)[C@H](CC[C@H]2O)NC(=O)[C@H](CCCNC(=N)N)NC(=O)[C@@H](NC(=O)[C@@H](O)COS(=O)(=O)O)[C@@H](C)OC1=O [MICROPEPTIN 90] | 2080 | inactive |  | 
10 | CCCCCCCC(=O)N[C@@H](CCC(=O)O)C(=O)N[C@@H]1C(=O)N[C@@H](CCCCN)C(=O)N[C@H]2CC[C@@H](O)N(C2=O)[C@@H](CC(C)C)C(=O)N(C)[C@@H](Cc2ccc(O)cc2)C(=O)N[C@@H](C(C)C)C(=O)O[C@@H]1C [MICROPEPTIN A] | 70 | inactive |  | 
11 | CCCCCC(=O)N[C@@H](CCC(=O)O)C(=O)N[C@@H]1C(=O)N[C@@H](CCCNC(=N)N)C(=O)N[C@H]2CC[C@@H](O)N(C2=O)[C@@H](CC(C)C)C(=O)N(C)[C@@H](Cc2ccc(O)cc2)C(=O)N[C@@H](C(C)C)C(=O)O[C@@H]1C [MICROPEPTIN B] | 260 | inactive |  | 
12 | CC[C@H](C)[C@@H]1NC(=O)[C@H](Cc2ccc(O)cc2)N(C)C(=O)[C@H](Cc2ccccc2)N2C(=O)[C@H](CC[C@H]2O)NC(=O)[C@H](CCCNC(=N)N)NC(=O)[C@@H](NC(=O)[C@H](CC(=O)O)NC(C)=O)[C@@H](C)OC1=O [MICROPEPTIN E1964] | 4360 | inactive |  | 
13 | CCCC(=O)N[C@@H](CC(=O)O)C(=O)N[C@@H]1C(=O)N[C@@H](CCCNC(=N)N)C(=O)N[C@H]2CC[C@@H](O)N(C2=O)[C@@H](Cc2ccccc2)C(=O)N(C)[C@@H](Cc2ccc(O)cc2)C(=O)N[C@@H]([C@@H](C)CC)C(=O)O[C@@H]1C [MICROPEPTIN EI992] | 3830 | inactive |  | 
14 | CCCCCC(=O)N[C@@H](CC(=O)O)C(=O)N[C@@H]1C(=O)N[C@@H](CCCCN)C(=O)N[C@H]2CC[C@@H](O)N(C2=O)[C@@H]([C@@H](C)CC)C(=O)N(C)[C@@H](Cc2ccc(O)cc2)C(=O)N[C@@H](C(C)C)C(=O)O[C@@H]1C [MICROPEPTIN SD944] | 8470 | inactive |  | 
15 | CCCCCC(=O)N[C@@H](CC(=O)O)C(=O)N[C@@H]1C(=O)N[C@@H](CCCNC(=N)N)C(=O)N[C@H]2CC[C@@H](O)N(C2=O)[C@@H]([C@@H](C)CC)C(=O)N(C)[C@@H](CC(=O)c2ccccc2N)C(=O)N[C@@H](C(C)C)C(=O)O[C@@H]1C [MICROPEPTIN SD999] | 4000 | inactive |  | 
16 | CCCCCC(=O)N[C@@H](CC(=O)O)C(=O)N[C@@H]1C(=O)N[C@@H](CCCNC(=N)N)C(=O)N[C@H]2CC[C@@H](O)N(C2=O)[C@@H]([C@@H](C)CC)C(=O)N(C)[C@@H](Cc2c[nH]c3ccccc23)C(=O)N[C@@H](C(C)C)C(=O)O[C@@H]1C [MICROPEPTIN SF995] | 200 | inactive |  | 
17 | CCCCCC(=O)N[C@@H](CCC(=O)O)C(=O)N[C@@H]1C(=O)N[C@@H](CCCCN)C(=O)N[C@H]2CC[C@@H](O)N(C2=O)[C@@H](Cc2ccccc2)C(=O)N(C)[C@@H](Cc2c[nH]c3ccccc23)C(=O)N[C@@H](C(C)C)C(=O)O[C@@H]1C [MICROPEPTIN T2] | 100 | inactive |  | 
18 | CC[C@H](C)[C@@H]1NC(=O)[C@H](Cc2ccc(O)cc2)N(C)C(=O)[C@H](CC(C)C)N2C(=O)[C@H](CC[C@H]2OC)NC(=O)[C@H](CC(C)C)NC(=O)[C@@H]2[C@@H](OC1=O)C(C)CN2C(=O)[C@H](CCC(N)=O)NC(C)=O (stereo partly drawn) [NOSTOPEPTIN F] |  |  | inactive | IC50 [4]: 3800 nM
19 | CC[C@H](C)[C@@H]1NC(=O)[C@H](Cc2ccc(OC)cc2)N(C)C(=O)[C@H](CC(C)C)N2C(=O)[C@H](CC[C@H]2O)NC(=O)[C@H](CC(C)C)NC(=O)[C@@H]2[C@@H](OC1=O)C(C)CN2C(=O)[C@H](CCC(N)=O)NC(C)=O (stereo partly drawn) [NOSTOPEPTIN I] |  |  | inactive | IC50 [4]: 3500 nM
20 | CC[C@H](C)[C@@H]1NC(=O)[C@H](Cc2ccc(OC)cc2)N(C)C(=O)[C@H](CC(C)C)N2C(=O)[C@H](CC[C@H]2OC)NC(=O)[C@H](CC(C)C)NC(=O)[C@@H]2[C@@H](OC1=O)C(C)CN2C(=O)[C@H](CCC(N)=O)NC(C)=O (stereo partly drawn) [NOSTOPEPTIN J] |  |  | inactive | IC50 [4]: 3200 nM
21 | CC[C@@H](C)[C@@H]1NC(=O)[C@H](Cc2ccc(OC)cc2)N(C)C(=O)[C@H]([C@@H](C)CC)N2C(=O)[C@H](CC[C@H]2O)NC(=O)[C@H](CCc2ccc(O)cc2)NC(=O)[C@@H](NC(=O)[C@H](CCc2ccc(O)cc2)NC(=O)[C@@H](COS(=O)(=O)O)OC)[C@@H](C)OC1=O [OSCILLAPEPTIN A] |  |  | inactive | IC50 [4]: 1890 nM
22 | CC[C@@H](C)[C@@H]1NC(=O)[C@H](Cc2ccccc2)N(C)C(=O)[C@H]([C@@H](C)CC)N2C(=O)[C@H](CC[C@H]2O)NC(=O)[C@H](CCCCN)NC(=O)[C@@H](NC(=O)[C@@H](CCc2ccccc2)NC(=O)[C@@H](COS(=O)(=O)O)OC)[C@@H](C)OC1=O [OSCILLAPEPTIN F] | 180 | inactive |  | 
23 | CC[C@H](C)[C@@H]1NC(=O)[C@H](Cc2ccc(OC)cc2)N(C)C(=O)[C@H]([C@@H](C)O)N2C(=O)[C@H](CC[C@H]2O)NC(=O)[C@H](CC(C)C)NC(=O)[C@@H](NC(=O)[C@H](CCC(N)=O)NC(=O)[C@@H](NC(=O)[C@@H](O)CO)C(C)C)[C@@H](C)OC1=O [PLANKTOPEPTIN BL1061] |  |  | inactive | IC50 [4]: 2100 nM
24 | CC[C@H](C)[C@@H]1NC(=O)[C@H](Cc2ccc(OC)cc2)N(C)C(=O)[C@H]([C@@H](C)O)N2C(=O)[C@H](CC[C@H]2O)NC(=O)[C@H](CC(C)C)NC(=O)[C@@H](NC(=O)[C@H](CCC(N)=O)NC(=O)[C@H](CCc2ccc(O)cc2)NC(=O)[C@@H](O)CO)[C@@H](C)OC1=O [PLANKTOPEPTIN BL1125] |  |  | inactive | IC50 [4]: 800 nM
25 | CCCC(=O)N[C@@H](CCC(N)=O)C(=O)N[C@@H]1C(=O)N[C@@H](CCCNC(N)=O)C(=O)N[C@H]2CC[C@@H](O)N(C2=O)[C@@H]([C@@H](C)CC)C(=O)N(C)[C@@H](Cc2ccc(OC)c(Br)c2)C(=O)N[C@@H](C(C)C)C(=O)O[C@@H]1C [SYMPLOCAMIDE A] | 80200 |  |  | IC50 [4]: 380 nM; IC50 [5]: 950 nM; IC50 [6]: 40 nM; IC50 [7]: > 9.5 µM; IC50 [8]: 29 nM; IC50 [9]: > 9.5 µM
